As usually defined, the IC50 is the concentration that inhibits the measured activity by half. The inhibition is the relative decrease from the control value, in per cent. As a reminder, the bioavailability is the share of a dose that reaches the circulation, judged against a reference dose that is usually intravenous. Read a low bioavailability as little systemic uptake. For orientation: clearance means the rate of elimination divided by the concentration. A low value points to a low capacity for elimination. In general, half-life refers to how long it takes for the measured level to halve. Read a low half-life as rapid decline. What is called ED50 is the midpoint of the dose-response relation.

29 molecules from ChEMBL document CHEMBL3425511 (J Med Chem, 2015) can be followed below.

The target of data set [1] is T1, Transient receptor potential cation channel subfamily V member 1 (Homo sapiens, UniProt Q8NER1). In words: Antagonist activity at recombinant human TRPV1 expressed in HEK293 cells assessed as inhibition of capsaicin-induced Ca2+ influx preincubated for 5 mins followed by capsaicin challenge. Type of data set: cell-based.
T1 sequence (Q8NER1 whole entry): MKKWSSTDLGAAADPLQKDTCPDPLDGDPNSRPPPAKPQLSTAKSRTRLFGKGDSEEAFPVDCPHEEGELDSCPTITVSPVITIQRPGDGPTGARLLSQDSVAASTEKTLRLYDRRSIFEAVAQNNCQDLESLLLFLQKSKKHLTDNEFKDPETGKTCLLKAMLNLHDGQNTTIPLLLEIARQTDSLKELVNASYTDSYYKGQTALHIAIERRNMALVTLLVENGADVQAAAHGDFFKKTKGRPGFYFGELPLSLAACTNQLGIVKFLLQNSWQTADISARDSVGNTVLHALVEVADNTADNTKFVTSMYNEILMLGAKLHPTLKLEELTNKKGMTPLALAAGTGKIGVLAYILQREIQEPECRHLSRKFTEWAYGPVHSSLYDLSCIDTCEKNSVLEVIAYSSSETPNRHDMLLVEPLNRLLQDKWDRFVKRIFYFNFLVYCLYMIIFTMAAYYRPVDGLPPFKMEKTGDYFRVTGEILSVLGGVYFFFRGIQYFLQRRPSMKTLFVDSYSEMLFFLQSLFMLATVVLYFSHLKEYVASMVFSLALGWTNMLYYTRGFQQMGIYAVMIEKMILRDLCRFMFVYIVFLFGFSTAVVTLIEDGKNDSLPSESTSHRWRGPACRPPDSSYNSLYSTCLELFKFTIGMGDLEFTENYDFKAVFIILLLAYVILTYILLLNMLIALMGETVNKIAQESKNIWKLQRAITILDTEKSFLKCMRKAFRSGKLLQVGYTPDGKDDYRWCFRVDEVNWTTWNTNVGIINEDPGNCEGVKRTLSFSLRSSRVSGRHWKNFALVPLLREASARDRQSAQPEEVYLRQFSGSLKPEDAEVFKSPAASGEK
Data set [2] relates to Liver microsome. In words: (§1) Metabolic stability in rat liver microsomes assessed as compound remaining after 10 mins. Type of data set: ADME. To be noted: microsomes, 10 min. Summed up:
(§2)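 Compound incubated 10 min with liver microsomes of the stated species; amount of parent remaining reported as percent.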
In general terms: Liver microsomes are vesicles of endoplasmic reticulum, rich in cytochrome P450 enzymes.

Data set [3] deals with T1, Transient receptor potential cation channel subfamily V member 1. In words: Antagonist activity at recombinant human TRPV1 expressed in HEK293 cells assessed as inhibition of capsaicin-induced Ca2+ influx at 1 uM preincubated for 5 mins followed by capsaicin challenge relative to control. Type of data set: cell-based. Summed up: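 HEK293 cells stably expressing human TRPV1, loaded with Calcium 3 dye 35 min at 37 °C, then 25 min at room temperature. Compound added and Ca²⁺ read 5 min (FLIPR or FDSS) before capsaicin at ~EC80 (typically 0.020−0.030 μM final). Response normalised to 90 or 100 μM capsaicin (100%) and 0.6 pM (0%).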

Data set [4] has as its system Liver microsome. Description: (§3) Metabolic stability in human liver microsomes assessed as compound remaining after 10 mins. To be noted: microsomes, 10 min. In kind it is ADME. In short, it runs like this: as §2
Data set [5] has as its system Rattus norvegicus. Description: Reversal of complete freund's adjuvant-induced thermal hypersensitivity in po dosed Sprague-Dawley rat measured after 30 to 180 mins. Type of data set: functional, organism-based. Summed up: (§4)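 Male Sprague−Dawley rats (195−350 g), intraplantar CFA (100 μL, 1:1 CFA:saline) with testing 24 h later, or carrageenan-λ (200 μL, 10 mg/mL) with testing 3 h later. Radiant heat withdrawal latency, 10−15 s baseline, 20 s cutoff; rats with ≥25% latency drop kept. Oral dosing at 2.5 mL/kg. Percent reversal = (treatment − post)/(pre − post) × 100, scored blind.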

The subject of data set [6] is Rattus norvegicus. In words: Reversal of complete freund's adjuvant-induced thermal hypersensitivity in Sprague-Dawley rat at 30 mg/kg, po measured after 30 to 180 mins. Also noted: dose 30 mg/kg. In kind it is functional, organism-based.
The nature of data set [7]: as §1. In kind it is ADME. To be noted: liver microsomes, read-out: Stability. In short, it runs like this: as §2
Data set [8] can be described thus: as §3. Type of data set: ADME. As to conditions: liver microsomes, read-out: Stability. Summed up: as §2
A short description of data set [9]: Oral bioavailability in rat at 10 mg/kg. To be noted: in vivo. In kind it is ADME, organism-based. Summed up:
(§5)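 Oral dosing at 10 mg/kg as a solution of the sodium salt in 20% HPβCD, n = 4 animals per group.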

Data set [10] in a line: Clearance in rat at 2 mg/kg, iv. Type of data set: ADME, organism-based. The arrangement: dose 2 mg/kg, route intravenous. As to conditions: in vivo. In short, it runs like this:
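Intravenous dosing at 2 mg/kg as a solution of the sodium salt in 20% HPβCD, n = 4 animals per group.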

Data set [11] in a line: Half life in rat at 10 mg/kg, po. In kind it is ADME, organism-based. Also noted: dose 10 mg/kg, route oral. To be noted: in vivo. In short, it runs like this: as §5
Data set [12] deals with Rattus norvegicus. In words: Reversal of complete freund's adjuvant-induced thermal hypersensitivity in po dosed Sprague-Dawley rat after 60 mins. Type of data set: functional. In short, it runs like this: as §4
The species named for data set [13] is Rattus norvegicus. Description: Drug metabolism in rat assessed as formation of (trans)-1-(2-{2-[2-(4-Trifluoromethyl-phenyl)-vinyl]-1H-benzoimidazol-5-yl}-phenyl)-ethanone. Type of data set: ADME, organism-based. To be noted: in vivo.
For data set [14], the system named is Rattus norvegicus. In words: Reversal of complete freund's adjuvant-induced thermal hypersensitivity in po dosed Sprague-Dawley rat measured at 100 mins. In kind it is functional. Summed up:
as §4

In data set [15] the test system is Rattus norvegicus. In words: Reversal of complete freund's adjuvant-induced thermal hypersensitivity in po dosed Sprague-Dawley rat assessed as plasma concentration required to reach ED50 measured at 100 mins. Type of data set: functional. In short, it runs like this: (§6)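 Rats dosed orally 100 min before radiant-heat testing. For CFA, plasma taken right after behavioural testing; for carrageenan, taken from a separate group dosed identically. Blood collected on lithium heparin and centrifuged, plasma stored at −80 °C. Plasma levels matching ED50 and ED80 (EC50/EC80) computed from the dose−response data.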

Data set [16] concerns Rattus norvegicus. In words: Reversal of complete freund's adjuvant-induced thermal hypersensitivity in po dosed Sprague-Dawley rat assessed as plasma concentration required to reach ED80 measured at 100 mins. Type of data set: functional. Summed up: as §6
Data set [17] concerns Rattus norvegicus. Description: Reversal of complete freund's adjuvant-induced thermal hypersensitivity in Sprague-Dawley rat at 10 mg/kg, po measured after 30 to 180 mins. In kind it is functional, organism-based. The arrangement: dose 10 mg/kg.
The species entered for data set [18] is Rattus norvegicus. In words: Drug level in rat treated with (trans)-1-(2-{2-[2-(4-Trifluoromethyl-phenyl)-vinyl]-1H-benzoimidazol-5-yl}-phenyl)-ethanol. Type of data set: ADME, organism-based. As to conditions: in vivo.
Data set [19] relates to Rattus norvegicus. Description: Reversal of complete freund's adjuvant-induced thermal hypersensitivity in po dosed Sprague-Dawley rat measured at 30 mins. Type of data set: functional. Summed up: as §4
In data set [20] the test system is Rattus norvegicus. Description: Reversal of complete freund's adjuvant-induced thermal hypersensitivity in po dosed Sprague-Dawley rat measured at 3 hrs. Type of data set: functional. In short, it runs like this: as §4

The source made the active and inactive calls.

In the case of `NS(=O)(=O)c1ccccc1-c1ccc2[nH]c(C#Cc3ccc(C(F)(F)F)cc3)nc2c1`, in data set [1], the IC50 came out at 20 nM.

For the molecule `NS(=O)(=O)c1ccccc1-c1ccc2[nH]c(/C=C/c3ccc(OC(F)(F)F)cc3)nc2c1`, in the data set with Liver microsome [2], the Stability result was “Unstable”.

Consider `CS(=O)(=O)Nc1ccccc1-c1ccc2[nH]c(/C=C/c3ccccc3C(F)(F)F)nc2c1`, for which, in data set [3], the inhibition turned out to be 44%.

For the molecule `CS(=O)(=O)Nc1ccccc1-c1ccc2[nH]c(/C=C/c3cccc(C(F)(F)F)c3)nc2c1`, the inhibition in [3] stood at 48%.

Consider `CC(C)(O)c1ccccc1-c1ccc2[nH]c(/C=C/c3ccc(OC(F)(F)F)cc3)nc2c1`, for which the IC50 in data set [1] was 5.9 nM. Besides, the Stability result in the data set with Liver microsome [2] and in the data set on Liver microsome [4] was “Stable” each time. Also, in the data set on Rattus norvegicus [5], the outcome was inactive.

Consider `CS(=O)(=O)Nc1ccccc1-c1ccc2[nH]c(/C=C/c3ccc(OCC(F)(F)C(F)(F)F)cc3)nc2c1`, for which the inhibition in data set [3] amounted to 63%.

With `NS(=O)(=O)c1ccccc1-c1ccc2[nH]c(CCc3ccc(C(F)(F)F)cc3)nc2c1`, the Stability entry in the data set with Liver microsome [2] and in the data set with Liver microsome [4] was “Unstable” throughout.

Take `CC(C)(O)c1ccccc1-c1ccc2[nH]c(C#Cc3ccc(C(F)(F)F)cc3)nc2c1`: the IC50 in data set [1] came out at 4.5 nM. For the same molecule, the Stability entry in the data set with Liver microsome [2] and in the data set with Liver microsome [4] was “Stable” in each case.

For the molecule `NS(=O)(=O)c1ccccc1-c1ccc2[nH]c(/C=C/c3cccc(OC(F)(F)F)c3)nc2c1`, the Stability result in the data set on Liver microsome [2] was “Unstable”.

In the case of `CC(C)(C)c1ccc(CCCc2nc3cc(-c4ccccc4O)ccc3[nH]2)cc1`, the inhibition in data set [3] came to 6%.

As for `CC(C)c1ccc(/C=C/c2nc3cc(-c4ccccc4NS(C)(=O)=O)ccc3[nH]2)cc1`, the concentration for half-maximal inhibition (IC50) in data set [1] came out at 9.2 nM.

Turning to `Cc1ccc(-c2cc(C(F)(F)F)nn2-c2ccc(S(N)(=O)=O)cc2)cc1`, the result in the data set with Rattus norvegicus [6] was Active.

For the molecule `CC(=O)Nc1ccc(-c2ccc3[nH]c(/C=C/c4ccc(C(C)(C)C)cc4)nc3c2)cc1`, the inhibition in [3] came out at 10%.

On to `CC(C)(C)c1ccc(/C=C/c2nc3cc(-c4ccc(C(N)=O)cc4)ccc3[nH]2)cc1`, for which the inhibition in data set [3] turned out to be 10%.

As to `CC(C)(O)c1ccccc1-c1ccc2[nH]c(/C=C/c3ccc(Cl)cc3)nc2c1`, in data set [1], the IC50 worked out at 5.7 nM. The Stability result in the data set with Liver microsome [2] and with Liver microsome [4] was “Stable” in each case. In addition, the result with Rattus norvegicus [5] was inactive.

For `CC(C)(C)c1ccc(/C=C/c2nc3cc(-c4ccccc4NS(C)(=O)=O)ccc3[nH]2)cc1`, the remaining at 10 min in data set [7] worked out at 29%; in data set [8], 9%.

As for `CS(=O)(=O)Nc1ccccc1-c1ccc2[nH]c(/C=C/c3ccc(C(F)(F)F)cc3)nc2c1`, the IC50 in [1] stood at 10 nM. The remaining at 10 min in [7] turned out to be 50%; in data set [8], 85%. In [9], this molecule gave a bioavailability of 65%. In [10], this molecule came in with a clearance of 13 mL/min/kg. In data set [11], this molecule had a half-life of 4 h. Moreover, the Activity entry with Rattus norvegicus [12] is “Dose-dependent effect”. In addition, in the data set with Rattus norvegicus [12] (Rattus norvegicus, Sprague-Dawley, po, 1 h), the ED50 turned out to be 4.3 mg/kg.

For the molecule `CC(O)c1ccccc1-c1ccc2[nH]c(/C=C/c3ccc(C(F)(F)F)cc3)nc2c1` (stereo not given), the figures for the remaining at 10 min in data set [7] and in [8] were 89% and 97%, respectively. For the same molecule, in data set [9], the bioavailability is 39%. Besides, the Drug metabolism entry in the data set listed under Rattus norvegicus [13] is reported as “metabolite_detected”.

Regarding `NS(=O)(=O)c1ccccc1-c1ccc2[nH]c(/C=C/c3ccc(C(F)(F)F)cc3)nc2c1`, in the data set on Rattus norvegicus [14], the ED50 was 2.6 mg/kg and the ED80 was 10.3 mg/kg. For the same molecule, in the data set on Rattus norvegicus [15], the Activity stood at 1757 ng/mL. Moreover, the Activity in the data set on Rattus norvegicus [16] stood at 62788 ng/mL.

For `CC(C)(C)c1ccc(/C=C/c2nc3cc(-c4cccc(C(N)=O)c4)ccc3[nH]2)cc1`, in data set [3], the inhibition was 12%.

Turning to `CC(C)(O)c1ccccc1-c1ccc2[nH]c(/C=C/c3cccc(C(F)(F)F)c3)nc2c1`, the IC50 in [1] stood at 4.9 nM. Further, in the data set on Rattus norvegicus [12], the Activity is listed as 58%.

For `CC(C)(C)c1ccc(/C=C/c2nc3cc(-c4ccccc4C(N)=O)ccc3[nH]2)cc1`, the IC50 in data set [1] was found to be 40 nM.

On to `CS(=O)(=O)Nc1ccccc1-c1ccc2[nH]c(/C=C/c3ccc(OC(F)(F)F)cc3)nc2c1`, for which the IC50 in [1] came out at 17 nM. In the data set on Liver microsome [2], the Stability result is listed as “Stable”. Besides, the result with Rattus norvegicus [17] was inactive.

`CC(=O)c1ccccc1-c1ccc2[nH]c(/C=C/c3ccc(C(F)(F)F)cc3)nc2c1`: the Drug metabolism result in the data set listed under Rattus norvegicus [18] was “metabolite_detected”.

Turning to `CC(C)(C)c1ccc(Cc2nc3cc(-c4ccccc4O)ccc3[nH]2)cc1`, in [3], the inhibition stood at 6%.

As to `CC(C)(O)c1ccccc1-c1ccc2[nH]c(CCc3ccc(C(F)(F)F)cc3)nc2c1`, the IC50 in [1] amounted to 2.8 nM. The remaining at 10 min stood at 5% in data set [7] and 45% in [8].

In the case of `CC(C)(O)c1ccccc1-c1ccc2[nH]c(C#Cc3ccccc3)nc2c1`, in [1], the IC50 stood at 2.8 nM. Besides, the Stability result with Liver microsome [2] and in the data set on Liver microsome [4] was “Stable” each time. Besides, in data set [9], the bioavailability was 13%. Besides, the Activity was 71% with Rattus norvegicus [19] and 41% with Rattus norvegicus [20].

Turning to `CC(C)(O)c1ccccc1-c1ccc2[nH]c(/C=C/c3ccc(S(=O)(=O)C(F)(F)F)cc3)nc2c1`, the IC50 in [1] amounted to 19 nM. Also, the outcome in the data set with Rattus norvegicus [5] was inactive.

Turning to `CC(=O)c1ccccc1-c1ccc2[nH]c(/C=C/c3ccc(C(C)(C)C)cc3)nc2c1`, the IC50 in [1] worked out at 25 nM. Further, the values for the remaining at 10 min in data set [7] and in data set [8] were 43% and 12%, respectively.
